Experiments:
[1] = Inhibition of calcium channel in pig carotid artery assessed as relaxation of KCl-induced tissue contraction; type: tissue-based, Sus scrofa
How it was run: (§1)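 Arterial strips equilibrated 90-120 min in PSS at 37 °C, pH 7.4, bubbled with 100% O₂, under ~2 g passive force (near L_0), and repeatedly contracted with 110 mM KCl (equimolar NaCl substitution) until force stabilized. Then precontracted with 110 mM KCl PSS to stable force; cumulative compound addition (1 μM to 30 mM), DMSO vehicle control. Force expressed as percent of initial maximal KCl response at each concentration.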

Sus scrofa = organism: Sus scrofa; experiment: Inhibition of calcium channel in pig carotid artery assessed as relaxation of KCl-induced tissue contraction at 1 uM to 30 mM; type: tissue-based; how it was run: as §1

Compound	IC50 [1]	inhibition (Sus scrofa)
CCCCN1C(=O)NC(c2ccccc2)C(C(=O)OCC)=C1C (stereo not drawn)	100 µM	40%
COC(=O)C1=C(C)NC(C)=C(C(=O)OC)C1c1ccccc1[N+](=O)[O-] [NIFEDIPINE]	10 µM	–
CCOC(=O)C1=C(C)N(CC)C(=O)NC1c1ccccc1 (stereo not drawn)	100 µM	40%
CCCCCN1C(=O)NC(c2ccccc2)C(C(=O)OCC)=C1C (stereo not drawn)	100 µM	40%
CCCN1C(=O)NC(c2ccccc2)C(C(=O)OCC)=C1C (stereo not drawn)	100 µM	40%
C=CCN1C(=O)NC(c2ccccc2)C(C(=O)OCC)=C1C (stereo not drawn)	100 µM	40%
CCCCCCCCCCN1C(=O)NC(c2ccccc2)C(C(=O)OCC)=C1C (stereo not drawn)	100 µM	40%

From ChEMBL document CHEMBL1158353, “N1-Alkylated 3,4-dihydropyrimidine-2(1H)-ones: Convenient one-pot selective synthesis and evaluation of their calcium channel blocking activity” (Eur J Med Chem, 2009)
